Experiment [1] relates to Bacillus subtilis. The experiment can be described thus: Antimicrobial activity against Bacillus subtilis NCIM-2063 after 20 hrs by two fold serial macrodilution technique. It counts as functional. Conditions: NCIM-2063, 20 h. The method, boiled down: (§1)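 Serial macrodilution in 96-well microtiter plates. Compounds were dissolved in saline (0.8% NaCl) containing 5% DMSO, and strains were incubated with a range of concentrations for 20 h at 37 °C on a rotary shaker (160 rpm). MIC was the lowest concentration without growth. Runs were in triplicate, with the mean taken. The negative control was 5% DMSO.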

For experiment [2], the system named is Bacillus subtilis. The experiment can be described thus: Bactericidal activity against Bacillus subtilis NCIM-2063 after 72 hrs by two fold serial macrodilution technique. It counts as functional. To be noted: NCIM-2063, 72 h. The procedure, abridged: (§2)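 Serial subcultivation followed 72 h of exposure to compounds dissolved in saline containing 5% DMSO. MBC/MFC was the lowest concentration with no visible growth, taken as 99.5% killing of the original inoculum. Runs were in triplicate, with the mean reading used.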

Experiment [3] deals with Candida albicans. The experiment is described as follows: Fungicidal activity against Candida albicans NCIM-3471 after 48 to 72 hrs by two fold serial macrodilution technique. Format: functional. The procedure, abridged: as §2
The subject of experiment [4] is Staphylococcus aureus. The experiment is described as follows: Antimicrobial activity against Staphylococcus aureus NCIM-2901 after 20 hrs by two fold serial macrodilution technique. It counts as functional. To be noted: NCIM-2901, 20 h. The procedure, abridged:
as §1

For experiment [5], the system named is Aspergillus niger. The experiment can be described thus: Fungicidal activity against Aspergillus niger NCIM-1196 after 48 to 72 hrs by two fold serial macrodilution technique. Format: functional. The procedure, abridged: as §2
Experiment [6] has as its system Escherichia coli. The experiment can be described thus: Bactericidal activity against Escherichia coli NCIM-2256 after 72 hrs by two fold serial macrodilution technique. Conditions: NCIM-2256, 72 h. It counts as functional. The method, boiled down: as §2
In experiment [7] the test system is Aspergillus niger. The experiment can be described thus: Antimicrobial activity against Aspergillus niger NCIM-1196 after 20 hrs by two fold serial macrodilution technique. It counts as functional. To be noted: NCIM-1196, 20 h.
Experiment [8] has as its system Escherichia coli. The experiment is described as follows: Antimicrobial activity against Escherichia coli NCIM-2256 after 20 hrs by two fold serial macrodilution technique. Format: functional. To be noted: NCIM-2256, 20 h. The method, boiled down:
as §1

Experiment [9] concerns Staphylococcus aureus. The experiment is described as follows: Bactericidal activity against Staphylococcus aureus NCIM-2901 after 72 hrs by two fold serial macrodilution technique. To be noted: NCIM-2901, 72 h. It counts as functional. The method, boiled down:
as §2

Experiment [10] concerns Salmonella typhimurium. The experiment is described as follows: Antimicrobial activity against […] after 20 hrs by two fold serial macrodilution technique. It counts as functional, Salmonella enterica subsp. enterica serovar Typhimurium. To be noted: Salmonella enterica. The method, boiled down: as §1
Experiment [11] has as its system Salmonella typhimurium. The experiment can be described thus: Bactericidal activity against […] after 72 hrs by two fold serial macrodilution technique. Format: functional, Salmonella enterica subsp. enterica serovar Typhimurium. Conditions: Salmonella enterica. The method, boiled down:
as §2

In experiment [12] the test system is Cryptococcus neoformans. The experiment is described as follows: Fungicidal activity against Cryptococcus neoformans NCIM-3378 after 48 to 72 hrs by two fold serial macrodilution technique. Format: functional. The method, boiled down:
as §2

Experiment [13] deals with Cryptococcus neoformans. The experiment is described as follows: Antimicrobial activity against Cryptococcus neoformans NCIM-3378 after 20 hrs by two fold serial macrodilution technique. Format: functional. Conditions: NCIM-3378, 20 h.
The test system of experiment [14] is Aspergillus flavus. The experiment can be described thus: Antimicrobial activity against Aspergillus flavus NCIM-539 after 20 hrs by two fold serial macrodilution technique. Conditions: NCIM-539, 20 h. Format: functional.
In a further experiment the test system is MCF7. The experiment can be described thus: Cytotoxicity against human MCF7 cells by SRB method. Format: cell-based. The method, boiled down:
(§3)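 SRB colorimetric growth assay. IC50, in µM, was the concentration inhibiting cell growth by 50% relative to untreated control cells. Runs were in triplicate in three independent experiments, with means reported. The positive control was doxorubicin.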

Experiment [15] relates to Aspergillus flavus. The experiment can be described thus: Fungicidal activity against Aspergillus flavus NCIM-539 after 48 to 72 hrs by two fold serial macrodilution technique. It counts as functional. The procedure, abridged:
as §2

Experiment [16] concerns Candida albicans. The experiment can be described thus: Antimicrobial activity against Candida albicans NCIM-3471 after 20 hrs by two fold serial macrodilution technique. Format: functional. Conditions: NCIM-3471, 20 h.
The next experiment deals with HeLa. The experiment is described as follows: Cytotoxicity against human HeLa cells by SRB method. It counts as cell-based. The procedure, abridged:
as §3

Values after ≈ are worked out from the molar mass of the structure shown.

Regarding `O=C1CSC(c2ccc(F)cc2)N1c1ccc(Cl)cc1O` (stereo not given), the MIC against Bacillus subtilis [1] was found to be 55 µg/mL (≈ 170 µM); against Staphylococcus aureus [4], 25 µg/mL (≈ 77.2 µM); in the experiment with Aspergillus niger [7], 50 µg/mL (≈ 154 µM); against Escherichia coli [8], 70 µg/mL (≈ 216 µM); with Salmonella typhimurium [10], 60 µg/mL (≈ 185 µM); against Cryptococcus neoformans [13] it was 90 µg/mL (≈ 278 µM). For the same compound, the MIC turned out to be 90 µg/mL (≈ 278 µM) against Aspergillus flavus [14] and 65 µg/mL (≈ 201 µM) against Candida albicans [16]. In addition, the MBC is 150 µg/mL (≈ 463 µM) in the experiment with Bacillus subtilis [2], 145 µg/mL (≈ 448 µM) with Escherichia coli [6], 45 µg/mL (≈ 139 µM) against Staphylococcus aureus [9] and 140 µg/mL (≈ 432 µM) in the experiment with Salmonella typhimurium [11]. For the same compound, the MFC against Candida albicans [3] was 150 µg/mL (≈ 463 µM); against Aspergillus niger [5], 140 µg/mL (≈ 432 µM); against Cryptococcus neoformans [12], 145 µg/mL (≈ 448 µM); against Aspergillus flavus [15] it was 140 µg/mL (≈ 432 µM). Moreover, the results for the IC50 with MCF7 and in the experiment with HeLa were 68.7 µM and 72.4 µM, respectively.
In the case of `COc1ccc(C2SCC(=O)N2c2ccc(Cl)cc2O)cc1` (stereo not given), the MIC in the experiment with Bacillus subtilis [1] worked out at 30 µg/mL (≈ 89.3 µM); in the experiment on Staphylococcus aureus [4] it was 30 µg/mL (≈ 89.3 µM); with Aspergillus niger [7], 80 µg/mL (≈ 238 µM); in the experiment on Escherichia coli [8], 35 µg/mL (≈ 104 µM); with Salmonella typhimurium [10] it was 25 µg/mL (≈ 74.4 µM); with Cryptococcus neoformans [13], 65 µg/mL (≈ 194 µM). The MIC with Aspergillus flavus [14] and against Candida albicans [16] was 15 µg/mL (≈ 44.7 µM) each time. Further, the MBC against Bacillus subtilis [2] was 40 µg/mL (≈ 119 µM); in the experiment with Escherichia coli [6], 45 µg/mL (≈ 134 µM); with Staphylococcus aureus [9], 40 µg/mL (≈ 119 µM); with Salmonella typhimurium [11] it was 110 µg/mL (≈ 328 µM). The MFC in the experiment on Candida albicans [3] is 20 µg/mL (≈ 59.6 µM); in the experiment on Aspergillus niger [5] it was 150 µg/mL (≈ 447 µM); in the experiment on Cryptococcus neoformans [12] it was 155 µg/mL (≈ 462 µM); against Aspergillus flavus [15] it was 20 µg/mL (≈ 59.6 µM). For the same compound, the IC50 in the experiment with MCF7 is 48.6 µM; with HeLa, 51.6 µM.
Consider `O=C1CSC(c2ccc([N+](=O)[O-])cc2)N1c1ccc(Cl)cc1O` (stereo not given), for which the MIC was 100 µg/mL (≈ 285 µM) against Bacillus subtilis [1]; 85 µg/mL (≈ 242 µM) against Staphylococcus aureus [4]; 100 µg/mL (≈ 285 µM) in the experiment with Aspergillus niger [7]; 90 µg/mL (≈ 257 µM) against Escherichia coli [8]; 80 µg/mL (≈ 228 µM) with Salmonella typhimurium [10]; 90 µg/mL (≈ 257 µM) against Cryptococcus neoformans [13]. The MIC against Aspergillus flavus [14] stood at 75 µg/mL (≈ 214 µM); against Candida albicans [16], 95 µg/mL (≈ 271 µM). Further, the MBC with Bacillus subtilis [2] came to 140 µg/mL (≈ 399 µM); in the experiment on Escherichia coli [6], 155 µg/mL (≈ 442 µM); against Staphylococcus aureus [9] it was 140 µg/mL (≈ 399 µM); with Salmonella typhimurium [11] it was 135 µg/mL (≈ 385 µM). The minimum fungicidal concentration (MFC) against Candida albicans [3] stood at 155 µg/mL (≈ 442 µM); with Aspergillus niger [5], 160 µg/mL (≈ 456 µM); against Cryptococcus neoformans [12] it was 135 µg/mL (≈ 385 µM); with Aspergillus flavus [15], 135 µg/mL (≈ 385 µM). Also, the results for the IC50 in the experiment on MCF7 and in the experiment with HeLa were 41 µM and 52.2 µM, respectively.
For `O=C1CSC(c2ccccn2)N1c1ccc(Cl)cc1O` (stereo not given), the MIC against Bacillus subtilis [1] came to 85 µg/mL (≈ 277 µM); in the experiment on Staphylococcus aureus [4] it was 60 µg/mL (≈ 196 µM); with Aspergillus niger [7] it was 80 µg/mL (≈ 261 µM); against Escherichia coli [8], 90 µg/mL (≈ 293 µM); in the experiment on Salmonella typhimurium [10], 85 µg/mL (≈ 277 µM); in the experiment on Cryptococcus neoformans [13], 75 µg/mL (≈ 244 µM). Also, the MIC in the experiment on Aspergillus flavus [14] amounted to 100 µg/mL (≈ 326 µM); with Candida albicans [16] it was 55 µg/mL (≈ 179 µM). In addition, the MBC is 165 µg/mL (≈ 538 µM) against Bacillus subtilis [2], 165 µg/mL (≈ 538 µM) against Escherichia coli [6], 155 µg/mL (≈ 505 µM) against Staphylococcus aureus [9] and 150 µg/mL (≈ 489 µM) with Salmonella typhimurium [11]. Also, the MFC was 155 µg/mL (≈ 505 µM) with Candida albicans [3], 155 µg/mL (≈ 505 µM) in the experiment with Aspergillus niger [5], 150 µg/mL (≈ 489 µM) in the experiment on Cryptococcus neoformans [12] and 165 µg/mL (≈ 538 µM) in the experiment with Aspergillus flavus [15]. The results for the IC50 in the experiment on MCF7 and in the experiment on HeLa were 88.7 µM and 87.2 µM, respectively.
Regarding `O=C1CSC(c2ccccc2)N1c1ccc(Cl)cc1O` (stereo not given), the MIC is 60 µg/mL (≈ 196 µM) in the experiment with Bacillus subtilis [1]; 25 µg/mL (≈ 81.8 µM) in the experiment on Staphylococcus aureus [4]; 90 µg/mL (≈ 294 µM) against Aspergillus niger [7]; 65 µg/mL (≈ 213 µM) in the experiment on Escherichia coli [8]; 55 µg/mL (≈ 180 µM) in the experiment on Salmonella typhimurium [10]; 70 µg/mL (≈ 229 µM) with Cryptococcus neoformans [13]. Also, the values for the MIC against Aspergillus flavus [14] and with Candida albicans [16] were 80 µg/mL (≈ 262 µM) and 60 µg/mL (≈ 196 µM), respectively. Also, the MBC in the experiment with Bacillus subtilis [2] stood at 85 µg/mL (≈ 278 µM); in the experiment on Escherichia coli [6] it was 125 µg/mL (≈ 409 µM); with Staphylococcus aureus [9], 40 µg/mL (≈ 131 µM); with Salmonella typhimurium [11] it was 120 µg/mL (≈ 392 µM). In addition, the MFC in the experiment on Candida albicans [3] came to 115 µg/mL (≈ 376 µM); with Aspergillus niger [5], 120 µg/mL (≈ 392 µM); with Cryptococcus neoformans [12], 125 µg/mL (≈ 409 µM); against Aspergillus flavus [15], 115 µg/mL (≈ 376 µM). For the same compound, the IC50 with MCF7 worked out at 56.8 µM; with HeLa, 63.7 µM.

Values taken from ChEMBL document CHEMBL3352499, “One pot three components microwave assisted and conventional synthesis of new 3-(4-chloro-2-hydroxyphenyl)-2-(substituted) thiazolidin-4-one as antimicrobial agents” (Bioorg Med Chem Lett, 2014).
